In ChEMBL document CHEMBL1125910, “Design of a well-absorbed renin inhibitor” (J Med Chem, 1991) one finds Plasma level, IC50 and inhibition data, which are given here for five compounds.

Each structure is given as a SMILES string. pIC50: −log10 of the molar value.

Assay [1] concerns Rattus norvegicus. The assay is described as follows: Upon intraduodenal administration in rats at a dose of 10 mg/kg, portal plasma levels calculated after 10 min. Type of assay: functional, organism-based. Set-up: dose 10 mg/kg. Put shortly:
(§1)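 Anesthetized rats given 10 mg/kg intraduodenally. Blood sampled at 10 and 30 min from the portal vein and from the systemic circulation. Drug level in plasma measured by renin inhibition assay, reported in ng/mL as mean ± SE, n = 3 (some groups 5 or 6).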

Assay [2] addresses T1, Renin (Homo sapiens, UniProt P00797).
T1 sequence (P00797 whole entry): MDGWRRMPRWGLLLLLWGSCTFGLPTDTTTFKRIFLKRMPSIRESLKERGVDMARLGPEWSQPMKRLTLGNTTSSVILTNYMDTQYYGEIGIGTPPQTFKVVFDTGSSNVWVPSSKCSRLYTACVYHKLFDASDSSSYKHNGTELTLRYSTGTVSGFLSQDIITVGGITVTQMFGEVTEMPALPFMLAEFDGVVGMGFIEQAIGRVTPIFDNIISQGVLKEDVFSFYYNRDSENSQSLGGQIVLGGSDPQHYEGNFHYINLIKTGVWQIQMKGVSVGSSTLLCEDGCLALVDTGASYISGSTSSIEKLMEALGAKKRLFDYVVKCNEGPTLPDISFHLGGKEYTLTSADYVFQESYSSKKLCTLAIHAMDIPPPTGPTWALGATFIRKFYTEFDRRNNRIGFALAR
The assay is described as follows: Compound was evaluated for the inhibitory concentration against human plasma renin at pH 7.4. Type of assay: cell-free. Put shortly: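 Renin inhibition assayed in human plasma, with plasma renin as the enzyme source, at pH 7.4. IC50 reported in nM.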

Assay [3] deals with T1, Renin. The assay is described as follows: Compound was evaluated for the inhibitory concentration against purified human renal renin at pH 6.5.
Assay [4] deals with Rattus norvegicus. The assay is described as follows: Upon intraduodenal administration in rats at a dose of 10 mg/kg, portal plasma levels calculated after 30 min. Also noted: dose 10 mg/kg. Type of assay: functional, organism-based. Put shortly:
as §1

The test system of assay [5] is Rattus norvegicus. The assay is described as follows: Upon intraduodenal administration in rats at a dose of 10 mg/kg, systemic plasma levels calculated after 10 min. It is filed as functional, organism-based. Set-up: dose 10 mg/kg. Put shortly:
as §1

Assay [6] deals with Rattus norvegicus. The assay is described as follows: Upon intraduodenal administration in rats at a dose of 10 mg/kg, systemic plasma levels calculated after 30 min. Type of assay: functional, organism-based. Also noted: dose 10 mg/kg. Put shortly:
as §1

Assay [7] concerns the target T2, Cathepsin D (Bos taurus) (UniProt P80209).
T2 sequence (whole entry): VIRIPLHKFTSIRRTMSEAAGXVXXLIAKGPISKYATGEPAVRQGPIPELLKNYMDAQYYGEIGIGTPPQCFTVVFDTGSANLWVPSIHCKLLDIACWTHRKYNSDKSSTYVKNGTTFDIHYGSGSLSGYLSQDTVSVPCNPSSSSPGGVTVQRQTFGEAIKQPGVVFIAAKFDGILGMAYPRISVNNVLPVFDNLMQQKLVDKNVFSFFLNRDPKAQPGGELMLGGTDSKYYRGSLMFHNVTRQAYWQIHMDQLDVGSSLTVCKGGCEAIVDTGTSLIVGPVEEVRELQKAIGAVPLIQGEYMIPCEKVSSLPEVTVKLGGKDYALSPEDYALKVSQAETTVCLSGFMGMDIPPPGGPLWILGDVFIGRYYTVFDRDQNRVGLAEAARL
The assay is described as follows: Inhibitory activity against cathepsin D in bovine at 1*10e-5 M concentration. In short, it runs like this: (§2)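 Bovine or human cathepsin D, assayed at pH 3.0; percent inhibition recorded with inhibitor at 1 × 10^-5 M, and also at 1 × 10^-7 M.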

The target in a further assay is Pepsin A (Sus scrofa) (UniProt P00791). The assay is described as follows: Inhibitory activity against pepsin in porcine at 1*10e-5 M concentration. It is filed as functional. Put shortly: (§3)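 Human or porcine pepsin, assayed at pH 2.0; percent inhibition recorded with inhibitor at 1 × 10^-5 M.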
Chain of Pepsin A (Sus scrofa) (P00791 60-385 limits assumed): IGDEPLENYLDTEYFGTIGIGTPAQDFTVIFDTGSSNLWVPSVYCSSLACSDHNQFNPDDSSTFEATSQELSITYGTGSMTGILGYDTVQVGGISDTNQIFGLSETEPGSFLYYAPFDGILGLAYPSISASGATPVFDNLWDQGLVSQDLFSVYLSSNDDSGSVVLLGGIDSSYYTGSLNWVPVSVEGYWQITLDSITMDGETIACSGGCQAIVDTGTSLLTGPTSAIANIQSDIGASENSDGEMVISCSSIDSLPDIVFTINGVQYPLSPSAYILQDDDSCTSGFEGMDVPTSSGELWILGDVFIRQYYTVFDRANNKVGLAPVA
In assay [8] the target is Cathepsin D (Homo sapiens) (UniProt P07339). The assay is described as follows: Inhibitory activity against cathepsin D in human at 1*10e-7 M concentration. Put shortly:
as §2

The target of another assay is Pepsin A (Homo sapiens) (UniProt P0DJD9). The assay is described as follows: Inhibitory activity against human pepsin at 1*10e-5 M. Type of assay: functional. Put shortly:
as §3

Assay [9] deals with T2, Cathepsin D (Bos taurus). The assay is described as follows: Inhibitory activity against cathepsin D in bovine at 1*10e-7 M concentration. In short, it runs like this:
as §2

Assay [10] concerns the target Cathepsin D (Homo sapiens) (UniProt P07339). The assay is described as follows: Inhibitory activity against cathepsin D in human at 1*10e-5 M concentration. Put shortly: as §2

By pIC50 is commonly meant −log10 of the IC50, conventionally taken in molar units. A high value points to a small IC50. One may read the inhibition as the change of the read-out against control, counted positive when it falls.

Chain of Cathepsin D (Homo sapiens) (P07339 65-162 limits assumed): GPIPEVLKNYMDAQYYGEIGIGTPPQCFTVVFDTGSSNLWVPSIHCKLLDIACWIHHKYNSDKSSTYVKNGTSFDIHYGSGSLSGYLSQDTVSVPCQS
Chain of Cathepsin D (Homo sapiens) (P07339 169-412 limits assumed): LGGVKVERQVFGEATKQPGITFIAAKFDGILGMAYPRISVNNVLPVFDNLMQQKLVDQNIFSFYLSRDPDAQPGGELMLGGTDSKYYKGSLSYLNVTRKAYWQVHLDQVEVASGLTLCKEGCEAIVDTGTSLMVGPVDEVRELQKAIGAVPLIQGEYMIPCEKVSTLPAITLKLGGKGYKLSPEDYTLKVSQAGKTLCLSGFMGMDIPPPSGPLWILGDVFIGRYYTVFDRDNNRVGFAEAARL
Chain of Pepsin A (Homo sapiens) (P0DJD9 63-388 limits assumed): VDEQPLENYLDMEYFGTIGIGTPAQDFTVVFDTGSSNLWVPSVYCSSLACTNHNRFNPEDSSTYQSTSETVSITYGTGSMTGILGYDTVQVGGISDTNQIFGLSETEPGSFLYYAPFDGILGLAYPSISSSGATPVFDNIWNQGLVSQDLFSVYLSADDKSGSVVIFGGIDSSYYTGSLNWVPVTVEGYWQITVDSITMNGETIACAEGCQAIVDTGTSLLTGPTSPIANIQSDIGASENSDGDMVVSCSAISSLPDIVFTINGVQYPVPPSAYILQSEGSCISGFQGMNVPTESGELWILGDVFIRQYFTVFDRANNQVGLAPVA

Regarding `CCN1C[C@@H]([C@H](O)[C@H](CC2CCCCC2)NC(=O)[C@H](Cc2cc[nH]n2)NC(=O)[C@@H](CC(=O)N2CCOCC2)Cc2ccccc2)OC1=O`, the Plasma level in the assay with Rattus norvegicus [1] was 28 ng/mL; in the assay on Rattus norvegicus [4], 58 ng/mL; with Rattus norvegicus [5], 6.7 ng/mL; in the assay on Rattus norvegicus [6], 7 ng/mL. The pIC50 was 7.68 against Renin [2] and 8.96 at Renin [3].
For the compound `CCN1C[C@@H]([C@H](O)[C@H](CC2CCCCC2)NC(=O)[C@H](Cc2c[nH]cn2)NC(=O)[C@@H](CC(=O)N2CCOCC2)Cc2ccccc2)OC1=O`, the Plasma level in the assay with Rattus norvegicus [1] is 280 ng/mL; in the assay with Rattus norvegicus [4] it was 390 ng/mL; in the assay with Rattus norvegicus [5], 55 ng/mL; in the assay with Rattus norvegicus [6] it was 34 ng/mL. The inhibition at Cathepsin D (Bos taurus) [7] and on Pepsin A (Sus scrofa) was 2% each time.
Turning to `CCN1C[C@@H]([C@H](O)[C@H](CC2CCCCC2)NC(=O)[C@H](Cc2cn(C)cn2)NC(=O)[C@@H](CC(=O)N2CCOCC2)Cc2ccccc2)OC1=O`, the pIC50 against Renin [2] is 7.24; against Renin [3], 8.13.
On to `CCN1C[C@@H]([C@H](O)[C@H](CC2CCCCC2)NC(=O)[C@H](Cc2cscn2)NC(=O)[C@@H](CC(=O)N2CCOCC2)Cc2ccccc2)OC1=O`, for which the inhibition was 40% in [8]; 93% against Cathepsin D (Bos taurus) [7]; 26% against Pepsin A (Homo sapiens); 57% on Pepsin A (Sus scrofa); 28% at Cathepsin D (Bos taurus) [9]; 100% in assay [10]. Also, the Plasma level is 1900 ng/mL in the assay on Rattus norvegicus [1], 1100 ng/mL with Rattus norvegicus [4], 320 ng/mL in the assay on Rattus norvegicus [5] and 300 ng/mL with Rattus norvegicus [6]. Moreover, the pIC50 is 8.09 against Renin [2] and 9.22 against Renin [3].
Take `CCN1C[C@@H]([C@H](O)[C@H](CC2CCCCC2)NC(=O)[C@H](Cc2cccs2)NC(=O)[C@@H](CC(=O)N2CCOCC2)Cc2ccccc2)OC1=O`: the pIC50 against Renin [2] was 7.37; against Renin [3], 8.82.
